Test results reported in ChEMBL document CHEMBL1123309, “Esters and lactones of phenolic amino carboxylic acids: prodrugs for iron chelation” (J Med Chem, 1986).

How the values were obtained:
Type in all cases: functional
Mus musculus [1] = assay: BDF1 male mice were administered with 200 mg/kg po and percent change in iron levels was determined in Feces
In short: (§1)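 Hypertransfused male BDF1 mice (canine red cells, washed and heated at 50 °C for 30 min) were dosed orally for 7 days with compound in distilled water or a fine suspension with Polysorbate 80 (2% final). Daily group urine and pooled feces (1 N HCl digest, 90 °C, 30 min, triplicate) were collected, and liver and spleen were homogenized. Iron was measured by atomic absorption and reported as % change vs transfused control.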

Mus musculus [2] = assay: BDF1 male mice were administered with 200 mg/kg po and percent change in iron levels was determined in spleen; in short: as §1
Mus musculus [3] = assay: BDF1 male mice were administered with 200 mg/kg poand percent change in iron levels was determined in Urine; in short: as §1
Mus musculus [4] = assay: BDF1 male mice were administered with the compound and number of survivors was determined at a dose 200 mg/kg po
In short: (§2)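 Male BDF1 mice were iron-loaded by transfusion of canine red cells. The cells were heparinised, washed twice in isotonic saline and heated at 50 °C for 30 min. Dosing started two days after the last transfusion, once daily for 7 consecutive days. Compounds were given in distilled water or as a fine aqueous suspension with Polysorbate 80 (2% final). Toxic signs were recorded daily and survivors counted per group.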

Mus musculus [5] = assay: BDF1 male mice were administered with 200 mg/kg po and percent change in iron levels was determined in Liver; in short: as §1
Mus musculus [6] = assay: BDF1 male mice were administered with 250 mg/kg intraperitoneally and percent change in iron levels was determined in Feces; conditions: route intraperitoneal
In short: (§3)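 Male BDF1 mice were hypertransfused with washed, heat-treated (50 °C, 30 min) canine red cells. Starting 2 days after the last transfusion, they received one ip injection daily for 7 days, in distilled water or an aqueous suspension with Polysorbate 80 (2% final). Group urine was collected every 24 h. Feces were digested in 1 N HCl (90 °C, 30 min, triplicate). Liver and spleen were homogenized. Iron was measured by atomic absorption and reported as % change vs transfused controls.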

Mus musculus [7] = assay: BDF1 male mice were administered with 250 mg/kg intraperitoneally and percent change in iron levels was determined in Urine; conditions: route intraperitoneal; in short: as §3
Mus musculus [8] = assay: BDF1 male mice were administered with 250 mg/kg intraperitoneally and percent change in iron levels was determined in Spleen; conditions: route intraperitoneal; in short: as §3
Mus musculus [9] = assay: BDF1 male mice were administered with 250 mg/kg intraperitoneally and percent change in iron levels was determined in Liver; conditions: route intraperitoneal; in short: as §3
Mus musculus [10] = assay: BDF1 male mice were administered with 250 mg/kg intraperitoneally and number of survivors was determined out of 240 tested; conditions: route intraperitoneal; in short: as §2

Structure (SMILES)	Iron change (Mus musculus [1]) [%]	Iron change (Mus musculus [2]) [%]	Iron change (Mus musculus [3]) [%]	No. of survivors (Mus musculus [4])	Iron change (Mus musculus [5]) [%]	Iron change (Mus musculus [6]) [%]	Iron change (Mus musculus [7]) [%]	Iron change (Mus musculus [8]) [%]	Iron change (Mus musculus [9]) [%]	No. of survivors (Mus musculus [10])
CC(=O)Oc1ccccc1CN(CCN(CC(=O)OC(C)(C)C)Cc1ccccc1OC(C)=O)CC(=O)OC(C)(C)C	-1	-6	-4	10	16	–	–	–	–	–
CC(=O)N(O)CCCCCNC(=O)CCC(=O)N(O)CCCCCNC(=O)CCC(=O)N(O)CCCCCN [DEFEROXAMINE]	–	–	–	–	–	7	270	2	-24	240
